In one experiment the test system is Platelet. In words: Relative potency, ratio of IC50 for drug to IC50 for AZD-6140 for platelet aggregation in human platelet rich plasma. In kind it is functional.
The target of another experiment is P2Y purinoceptor 12 (Homo sapiens, UniProt Q9H244). In words: Displacement of [33P]ADP from human recombinant P2Y12 receptor expressed in CHO cells. The format is cell-based. Summed up:
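Washed membranes from CHO cells expressing synthetic human P2Y12, incubated 1 h at room temperature with 0.2 nM 33P-MeSADP in 50 mM Tris/100 mM NaCl/1 mM EDTA. Compound was tested as a 7-point 3-fold series in triplicate. Nonspecific binding was defined with 300 nM 2-MeSADP, followed by filtration.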

The nature of experiment [1]: Antiplatelet aggregation activity against adenosine diphosphate-induced human platelet rich plasma assessed as inhibition of platelet aggregation by turbidimetric method. In kind it is functional. Particulars: Homo sapiens, Platelet, Plasma. Put shortly: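 Human PRP, prepared by two-step centrifugation and adjusted to 330 000 platelets/μL with PPP. Compound was preincubated 5 min at 37 °C in 0.5% DMSO, then 20 μM ADP was added. OD626 was read kinetically for 15 min at 37 °C with mixing between reads.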

SMILES strings stand for the structures.

Sequence of P2Y purinoceptor 12 (Q9H244 whole entry): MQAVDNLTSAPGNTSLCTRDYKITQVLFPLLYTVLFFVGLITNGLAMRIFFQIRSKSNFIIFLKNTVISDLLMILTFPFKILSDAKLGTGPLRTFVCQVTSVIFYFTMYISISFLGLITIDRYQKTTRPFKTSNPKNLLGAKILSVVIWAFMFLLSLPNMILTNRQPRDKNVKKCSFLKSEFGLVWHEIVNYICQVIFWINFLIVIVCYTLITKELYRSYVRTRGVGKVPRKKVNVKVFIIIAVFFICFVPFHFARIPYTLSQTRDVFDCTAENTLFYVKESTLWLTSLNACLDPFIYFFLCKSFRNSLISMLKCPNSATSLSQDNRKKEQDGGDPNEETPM

As for `CCCCCOC(=O)N1CCN(C(=O)[C@H](CCC(=O)O)NC(=O)c2cc(OCC3CCN(C(C)=O)CC3)cc(-c3ccccc3)n2)CC1`, the “Ratio IC50” value in the experiment with Platelet is 1.8. In addition, the Ki on P2Y purinoceptor 12 was found to be 1.3 nM. Further, the IC50 in experiment [1] came out at 1300 nM.
The corresponding values for `CCCCOC(=O)N1CCN(C(=O)[C@H](CCC(=O)O)NC(=O)c2cc(OCCCCO)cc(-c3ccccc3)n2)CC1` are 6.7, 4.9 nM and 4500 nM.
The corresponding values for `CCCCCOC(=O)N1CCN(C(=O)[C@H](CCC(=O)O)NC(=O)c2cc(NC(=O)CN3CCN(C)CC3)cc(-c3ccccc3)n2)CC1` are 4.1, 2.3 nM and 4300 nM.
On to `CCCCCOC(=O)N1CCN(C(=O)[C@H](CCC(=O)O)NC(=O)c2cc(OC(=O)N3CC[C@H](OC)C3)cc(-c3ccccc3)n2)CC1`, for which the “Ratio IC50” value with Platelet is given as 1. Also, on P2Y purinoceptor 12, the Ki is 4.9 nM. Also, in experiment [1], the IC50 is 690 nM.
As for `CCCCCOC(=O)N1CCN(C(=O)[C@H](CCC(=O)O)NC(=O)c2cc(C(=O)N(C)C3CCN(C)CC3)cc(-c3ccccc3)n2)CC1`, the “Ratio IC50” value with Platelet stood at 0.83. Besides, at P2Y purinoceptor 12, the Ki turned out to be 11 nM. Besides, the half-maximal inhibitory concentration (IC50) in experiment [1] is 350 nM.
The corresponding values for `CCCCOC(=O)N1CCN(C(=O)[C@H](CCC(=O)O)NC(=O)c2cc(OCC3CCCCN3)cc(-c3ccccc3)n2)CC1` (stereo not given in full) are 2, 11 nM and 1800 nM.
The corresponding values for `CCCCOC(=O)N1CCN(C(=O)[C@H](CCC(=O)O)NC(=O)c2cc(OC3CCOCC3)cc(-c3ccccc3)n2)CC1` are 6.3, 10 nM and 4100 nM.
With `CCCCCOC(=O)N1CCN(C(=O)[C@H](CCC(=O)O)NC(=O)c2cc(C(=O)NC3CCOCC3)cc(-c3ccccc3)n2)CC1`, the “Ratio IC50” value in the experiment with Platelet stood at 10. Besides, the Ki at P2Y purinoceptor 12 was 4.6 nM. Also, the IC50 in experiment [1] stood at 5600 nM.
The corresponding values for `CCCCCOC(=O)N1CCN(C(=O)[C@H](CCC(=O)O)NC(=O)c2cc(C(=O)N(C)CCCC)cc(-c3ccccc3)n2)CC1` are 3.3, 5.8 nM and 1800 nM.
For `CCCCCOC(=O)N1CCN(C(=O)[C@H](CCC(=O)O)NC(=O)c2cc(NC(=O)CN(C)C)cc(-c3ccccc3)n2)CC1`, the “Ratio IC50” value in the experiment on Platelet worked out at 6.4. In addition, the Ki on P2Y purinoceptor 12 is 4.1 nM. Moreover, the 50% inhibitory concentration (IC50) in experiment [1] is 5600 nM.
The corresponding values for `CCCCCOC(=O)N1CCN(C(=O)[C@H](CCC(=O)O)NC(=O)c2cc(OC3CCN(C)CC3)cc(-c3ccccc3)n2)CC1` are 1.8, 5 nM and 1800 nM.
The corresponding values for `CCCCCOC(=O)N1CCN(C(=O)[C@H](CCC(=O)O)NC(=O)c2cc(C(=O)N3CCN(C)CC3)cc(-c3ccccc3)n2)CC1` are 0.72, 5.8 nM and 530 nM.
The corresponding values for `CCCCCOC(=O)N1CCN(C(=O)[C@H](CCC(=O)O)NC(=O)c2cc(CCCO)cc(-c3ccccc3)n2)CC1` are 2.6, 3.8 nM and 1900 nM.
Turning to `CCCCOC(=O)N1CCN(C(=O)[C@H](CCC(=O)O)NC(=O)c2cc(OCCCOC)cc(-c3ccccc3)n2)CC1`, the “Ratio IC50” value in the experiment on Platelet was determined as 3.9. In addition, the Ki at P2Y purinoceptor 12 turned out to be 5.9 nM. Moreover, in experiment [1], the IC50 worked out at 2200 nM.
The corresponding values for `CCCCCOC(=O)N1CCN(C(=O)[C@H](CCC(=O)O)NC(=O)c2cc(C(=O)N(C)CCCN(C)C)cc(-c3ccccc3)n2)CC1` are 0.96, 8.6 nM and 420 nM.
The corresponding values for `CCCCOC(=O)N1CCN(C(=O)[C@H](CCC(=O)O)NC(=O)c2cc(OC3CCN(C)CC3)cc(-c3ccccc3)n2)CC1` are 1.9, 2.5 nM and 2000 nM.
The corresponding values for `CCCCOC(=O)N1CCN(C(=O)[C@H](CCC(=O)O)NC(=O)c2cc(N3CCC(N(C)C)CC3)cc(-c3ccccc3)n2)CC1` are 1.4, 5 nM and 1900 nM.
With `CCCCCOC(=O)N1CCN(C(=O)[C@H](CCC(=O)O)NC(=O)c2cc(CCC(=O)N3CCOCC3)cc(-c3ccccc3)n2)CC1`, the “Ratio IC50” value with Platelet was 2.4. Further, the Ki at P2Y purinoceptor 12 was found to be 3.7 nM. Besides, the IC50 in experiment [1] is 3100 nM.
Turning to `CCCCCOC(=O)N1CCN(C(=O)[C@H](CCC(=O)O)NC(=O)c2cc(CCCCOC)cc(-c3ccccc3)n2)CC1`, the “Ratio IC50” value in the experiment on Platelet was 4.5. Besides, on P2Y purinoceptor 12, the Ki was 8.3 nM. Besides, the IC50 in experiment [1] was 4200 nM.
The corresponding values for `CCOC(=O)N1CCN(C(=O)[C@H](CCC(=O)O)NC(=O)c2cc(NCCO)cc(-c3ccccc3)n2)CC1` are 14, 117 nM and 12000 nM.
The corresponding values for `CCCCOC(=O)N1CCN(C(=O)[C@H](CCC(=O)O)NC(=O)c2cc(OCCC3CCNCC3)cc(-c3ccccc3)n2)CC1` are 0.45, 3 nM and 460 nM.
The corresponding values for `CCCCCOC(=O)N1CCN(C(=O)[C@H](CCC(=O)O)NC(=O)c2cc(CCCCO)cc(-c3ccccc3)n2)CC1` are 4.2, 3.6 nM and 3200 nM.
For the molecule `CCCCOC(=O)N1CCN(C(=O)[C@H](CCC(=O)O)NC(=O)c2cc(OC(=O)N3CCC(OCC)CC3)cc(-c3ccccc3)n2)CC1`, the “Ratio IC50” value with Platelet is given as 1.2. Moreover, the Ki on P2Y purinoceptor 12 is 2.1 nM. The IC50 in experiment [1] is 1000 nM.
The corresponding values for `CCCCOC(=O)N1CCN(C(=O)[C@H](CCC(=O)O)NC(=O)c2cc(OC3CCN(C(C)=O)CC3)cc(-c3ccccc3)n2)CC1` are 1.1, 2.8 nM and 1200 nM.
The corresponding values for `CCCCOC(=O)N1CCN(C(=O)[C@H](CCC(=O)O)NC(=O)c2cc(OC(=O)N(C)CC3CCOCC3)cc(-c3ccccc3)n2)CC1` are 0.87, 1.5 nM and 590 nM.
The corresponding values for `CCCCOC(=O)N1CCN(C(=O)[C@H](CCC(=O)O)NC(=O)c2cc(OCCCO)cc(-c3ccccc3)n2)CC1` are 5.1, 6.9 nM and 2900 nM.
`CCCCCOC(=O)N1CCN(C(=O)[C@H](CCC(=O)O)NC(=O)c2cc(NC(=O)N3CCC(OC)CC3)cc(-c3ccccc3)n2)CC1`: the “Ratio IC50” value with Platelet is 6.1. In addition, the inhibitory constant (Ki) on P2Y purinoceptor 12 turned out to be 9.2 nM. Further, the IC50 in experiment [1] was found to be 5500 nM.
Consider `CCCCCOC(=O)N1CCN(C(=O)[C@H](CCC(=O)O)NC(=O)c2cc(N3CCC(OC)CC3)cc(-c3ccccc3)n2)CC1`, for which the “Ratio IC50” value in the experiment on Platelet came out at 3. Also, the Ki at P2Y purinoceptor 12 came out at 15 nM. Besides, in experiment [1], the IC50 was 3900 nM.
The corresponding values for `CCCCCOC(=O)N1CCN(C(=O)[C@H](CCC(=O)O)NC(=O)c2cc(C(=O)NCCOC)cc(-c3ccccc3)n2)CC1` are 18, 7.9 nM and 8000 nM.
The corresponding values for `CCOC(=O)N1CCN(C(=O)[C@H](CCC(=O)O)NC(=O)c2cc(OCCCOC)cc(-c3ccccc3)n2)CC1` are 11, 69 nM and 8200 nM.
The corresponding values for `CCCCOC(=O)N1CCN(C(=O)[C@H](CCC(=O)O)NC(=O)c2cc(OCCC3CCCCN3)cc(-c3ccccc3)n2)CC1` (stereo not given in full) are 0.88, 3.7 nM and 810 nM.
As for `CCCCOC(=O)N1CCN(C(=O)[C@H](CCC(=O)O)NC(=O)c2cc(OCC3CCN(C(C)=O)CC3)cc(-c3ccccc3)n2)CC1`, the “Ratio IC50” value in the experiment with Platelet turned out to be 1.4. The Ki at P2Y purinoceptor 12 is 3.9 nM. In experiment [1], the IC50 stood at 2100 nM.
The corresponding values for `CCCCOC(=O)N1CCN(C(=O)[C@H](CCC(=O)O)NC(=O)c2cc(OC(=O)N(C)C3CCOC3)cc(-c3ccccc3)n2)CC1` (stereo not given in full) are 0.63, 1.8 nM and 520 nM.
In the case of `CCCCCOC(=O)N1CCN(C(=O)[C@H](CCC(=O)O)NC(=O)c2cc(OCCN)cc(-c3ccccc3)n2)CC1`, in the experiment with Platelet, the “Ratio IC50” value was determined as 3. Further, the Ki on P2Y purinoceptor 12 stood at 8.8 nM. Further, the IC50 in experiment [1] amounted to 2400 nM.
The corresponding values for `CCCCCOC(=O)N1CCN(C(=O)[C@H](CCC(=O)O)NC(=O)c2cc(NC(=O)OCCCN)cc(-c3ccccc3)n2)CC1` are 3.9, 1.9 nM and 5700 nM.
Regarding `CCOC(=O)N1CCN(C(=O)[C@H](CCC(=O)O)NC(=O)c2cc(N3CCC(N)CC3)cc(-c3ccccc3)n2)CC1`, the “Ratio IC50” value in the experiment on Platelet was 8.1. Also, the Ki on P2Y purinoceptor 12 came to 10 nM. For the same molecule, in experiment [1], the IC50 was 2800 nM.
The corresponding values for `CCCCCOC(=O)N1CCN(C(=O)[C@H](CCC(=O)O)NC(=O)c2cc(C(=O)N3CCCCC3)cc(-c3ccccc3)n2)CC1` are 2.2, 2.8 nM and 910 nM.
The corresponding values for `CCCCCOC(=O)N1CCN(C(=O)[C@H](CCC(=O)O)NC(=O)c2cc(OCCC)cc(-c3ccccc3)n2)CC1` are 28, 18 nM and 22000 nM.
For `CCCCCOC(=O)N1CCN(C(=O)[C@H](CCC(=O)O)NC(=O)c2cc(NC(=O)N3CCC(COC)CC3)cc(-c3ccccc3)n2)CC1`, the “Ratio IC50” value in the experiment on Platelet is on record as 5.2. For the same molecule, at P2Y purinoceptor 12, the Ki stood at 43 nM. Besides, the IC50 in experiment [1] came out at 4500 nM.
The corresponding values for `CCOC(=O)N1CCN(C(=O)[C@H](CCC(=O)O)NC(=O)c2cc(N(C)CCO)cc(-c3ccccc3)n2)CC1` are 26, 87 nM and 57000 nM.

The Ki is the equilibrium dissociation constant of an inhibitor or competing ligand from its target. By IC50 is commonly meant the concentration that inhibits the measured activity by half.

The values are drawn from ChEMBL document CHEMBL1157562, “Piperazinyl glutamate pyridines as potent orally bioavailable P2Y12 antagonists for inhibition of platelet aggregation” (J Med Chem, 2010).
